Measured values taken from ChEMBL document CHEMBL5247578, “Effective synthesis of benzimidazoles-imidazo[1,2-a]pyrazine conjugates: A comparative study of mono-and bis-benzimidazoles for antitumor activity” (Eur J Med Chem, 2019).

Columns and labels:
[1] = n-Octanol/phosphate buffer partition coefficient, logP of the compound at pH 7.4 incubated for 85 mins by shake-flask method; assay type: physicochemical
Outline: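 Octanol–water partition by shake-flask: n-octanol with 0.15 M phosphate buffer pH 7.4 at 10:1 volumes. Buffer-phase absorbance read before mixing, then shaken 50 min and centrifuged at 2500 rpm for 35 min. Buffer absorbance read again; P = (Ai−Af)/Af × Vw/Vo.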

MDA-MB-468 = assay: Antiproliferative activity against human MDA-MB-468 cells assessed as cell growth inhibition at 10 uM incubated for 48 hrs by sulforhodamine B assay relative to control; assay type: functional
Outline: (§1)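 NCI-60 single-dose screen at 10^-5 M. Cells grown in RPMI 1640 with 5% FBS and 2 mM L-glutamine, plated at 5,000–40,000 cells/well, and preincubated 24 h. Drug (DMSO stock) added and incubated 48 h at 37 °C, 5% CO2. Adherent cells fixed with cold TCA, stained with 0.4% SRB in 1% acetic acid, dye solubilized in 10 mM trizma base, A515 read. Percent growth taken against time-zero and untreated control.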

BT-549 = assay: Antiproliferative activity against human BT-549 cells assessed as cell growth inhibition at 10 uM incubated for 48 hrs by sulforhodamine B assay relative to control; assay type: functional
Outline: (§2)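 Single-dose NCI-60 prescreen at 10^-5 M. Cells in RPMI 1640 with 5% FBS and 2 mM L-glutamine, seeded 5,000–40,000 cells/well with 24 h preincubation, then drug exposure for 48 h at 37 °C under 5% CO2. Growth read by SRB staining of TCA-fixed cells at 515 nm against time-zero and untreated controls. Negative growth values denote cell kill.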

MDA-MB-231 = assay: Antiproliferative activity against human MDA-MB-231 cells assessed as cell growth inhibition at 10 uM incubated for 48 hrs by sulforhodamine B assay relative to control; assay type: functional; outline: as §1
MCF7 = assay: Antiproliferative activity against human MCF7 cells assessed as cell growth inhibition at 10 uM incubated for 48 hrs by sulforhodamine B assay relative to control; assay type: functional; outline: as §1
DU-145 = assay: Antiproliferative activity against human DU-145 cells assessed as cell growth inhibition at 10 uM incubated for 48 hrs by sulforhodamine B assay relative to control; assay type: functional
Outline: (§3)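 NCI-60 one-dose prescreen at 10^-5 M. Cells grown in RPMI 1640 with 5% FBS and 2 mM glutamine, preincubated 24 h, then exposed 48 h at 37 °C. Adherent lines TCA-fixed, SRB-stained, A515 read. Growth percent relative to time-zero and control; negative values mean cell kill.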

UO-31 = assay: Antiproliferative activity against human UO-31 cells assessed as cell growth inhibition at 10 uM incubated for 48 hrs by sulforhodamine B assay relative to control; assay type: functional; outline: as §1
RXF 393 = assay: Antiproliferative activity against human RXF 393 cells assessed as cell growth inhibition at 10 uM incubated for 48 hrs by sulforhodamine B assay relative to control; assay type: functional; outline: as §1
ACHN = assay: Antiproliferative activity against human ACHN cells assessed as cell growth inhibition at 10 uM incubated for 48 hrs by sulforhodamine B assay relative to control; assay type: functional; outline: as §2
A498 = assay: Antiproliferative activity against human A498 cells assessed as cell growth inhibition at 10 uM incubated for 48 hrs by sulforhodamine B assay relative to control; assay type: functional; outline: as §2
786-0 = assay: Antiproliferative activity against human 786-0 cells assessed as cell growth inhibition at 10 uM incubated for 48 hrs by sulforhodamine B assay relative to control; assay type: functional; outline: as §2
NCI/ADR-RES = assay: Antiproliferative activity against human NCI/ADR-RES cells assessed as cell growth inhibition at 10 uM incubated for 48 hrs by sulforhodamine B assay relative to control; assay type: functional; outline: as §1
OVCAR-8 = assay: Antiproliferative activity against human OVCAR-8 cells assessed as cell growth inhibition at 10 uM incubated for 48 hrs by sulforhodamine B assay relative to control; assay type: functional; outline: as §1
OVCAR-3 = assay: Antiproliferative activity against human OVCAR-3 cells assessed as cell growth inhibition at 10 uM incubated for 48 hrs by sulforhodamine B assay relative to control; assay type: functional; outline: as §1
SK-MEL-2 = assay: Antiproliferative activity against human SK-MEL-2 cells assessed as cell growth inhibition at 10 uM incubated for 48 hrs by sulforhodamine B assay relative to control; assay type: functional; outline: as §1
MDA-MB-435 = assay: Antiproliferative activity against human MDA-MB-435 cells assessed as cell growth inhibition at 10 uM incubated for 48 hrs by sulforhodamine B assay relative to control; assay type: functional; outline: as §1
M14 = assay: Antiproliferative activity against human M14 cells assessed as cell growth inhibition at 10 uM incubated for 48 hrs by sulforhodamine B assay relative to control; assay type: functional; outline: as §1
LOX IMVI = assay: Antiproliferative activity against human LOX IMVI cells assessed as cell growth inhibition at 10 uM incubated for 48 hrs by sulforhodamine B assay relative to control; assay type: functional; outline: as §1
U-251 = assay: Antiproliferative activity against human U-251 cells assessed as cell growth inhibition at 10 uM incubated for 48 hrs by sulforhodamine B assay relative to control; assay type: functional; outline: as §1
SNB-19 = assay: Antiproliferative activity against human SNB-19 cells assessed as cell growth inhibition at 10 uM incubated for 48 hrs by sulforhodamine B assay relative to control; assay type: functional; outline: as §1
SF-539 = assay: Antiproliferative activity against human SF-539 cells assessed as cell growth inhibition at 10 uM incubated for 48 hrs by sulforhodamine B assay relative to control; assay type: functional; outline: as §1
SF-295 = assay: Antiproliferative activity against human SF-295 cells assessed as cell growth inhibition at 10 uM incubated for 48 hrs by sulforhodamine B assay relative to control; assay type: functional; outline: as §1
SF-268 = assay: Antiproliferative activity against human SF-268 cells assessed as cell growth inhibition at 10 uM incubated for 48 hrs by sulforhodamine B assay relative to control; assay type: functional; outline: as §1
HT-29 = assay: Antiproliferative activity against human HT-29 cells assessed as cell growth inhibition at 10 uM incubated for 48 hrs by sulforhodamine B assay relative to control; assay type: functional; outline: as §1
HCT-15 = assay: Antiproliferative activity against human HCT-15 cells assessed as cell growth inhibition at 10 uM incubated for 48 hrs by sulforhodamine B assay relative to control; assay type: functional; outline: as §3
HCT-116 = assay: Antiproliferative activity against human HCT-116 cells assessed as cell growth inhibition at 10 uM incubated for 48 hrs by sulforhodamine B assay relative to control; assay type: functional; outline: as §3
NCI-H322M = assay: Antiproliferative activity against human NCI-H322M cells assessed as cell growth inhibition at 10 uM incubated for 48 hrs by sulforhodamine B assay relative to control; assay type: functional; outline: as §1
EKVX = assay: Antiproliferative activity against human EKVX cells assessed as cell growth inhibition at 10 uM incubated for 48 hrs by sulforhodamine B assay relative to control; assay type: functional; outline: as §3
SR = assay: Antiproliferative activity against human SR cells assessed as cell growth inhibition at 10 uM incubated for 48 hrs by sulforhodamine B assay relative to control; assay type: functional; outline: as §1
MOLT-4 = assay: Antiproliferative activity against human MOLT-4 cells assessed as cell growth inhibition at 10 uM incubated for 48 hrs by sulforhodamine B assay relative to control; assay type: functional; outline: as §1
HL-60 = assay: Antiproliferative activity against human HL-60 cells assessed as cell growth inhibition at 10 uM incubated for 48 hrs by sulforhodamine B assay relative to control; assay type: functional; outline: as §3

SMILES | logD at 1.417 h [1] | inhibition at 10 µM (MDA-MB-468) [%] | inhibition at 10 µM (BT-549) [%] | inhibition at 10 µM (MDA-MB-231) [%] | inhibition at 10 µM (MCF7) [%] | inhibition at 10 µM (DU-145) [%] | inhibition at 10 µM (UO-31) [%] | inhibition at 10 µM (RXF 393) [%] | inhibition at 10 µM (ACHN) [%] | inhibition at 10 µM (A498) [%] | inhibition at 10 µM (786-0) [%] | inhibition at 10 µM (NCI/ADR-RES) [%] | inhibition at 10 µM (OVCAR-8) [%] | inhibition at 10 µM (OVCAR-3) [%] | inhibition at 10 µM (SK-MEL-2) [%] | inhibition at 10 µM (MDA-MB-435) [%] | inhibition at 10 µM (M14) [%] | inhibition at 10 µM (LOX IMVI) [%] | inhibition at 10 µM (U-251) [%] | inhibition at 10 µM (SNB-19) [%] | further results
COc1ccc(-c2cn3ccnc3c(-c3ccc4ncn(C5CCCCC5)c4c3)n2)cc1 | 1.41 | 97.4 | 68.9 | 71.1 | 80.2 | 81.8 | 61.5 | -8.48 | 61 | -12.3 | 83.2 | 87.2 | 71.2 | -26.5 | 94.3 | -18.6 | 89.2 | 69.6 | 80.9 | 68.4 | inhibition at 10 µM (SF-539): -43.4%; inhibition at 10 µM (SF-295): 92.5%; inhibition at 10 µM (SF-268): 49.9%; inhibition at 10 µM (HT-29): 92.5%; inhibition at 10 µM (HCT-15): 78.8%; inhibition at 10 µM (HCT-116): 91.3%; inhibition at 10 µM (NCI-H322M): 31.5%; inhibition at 10 µM (EKVX): 56.6%; inhibition at 10 µM (SR): 91.7%; inhibition at 10 µM (MOLT-4): 82.8%; inhibition at 10 µM (HL-60): 98.6%
c1ccc(Cn2cnc3ccc(-c4nc(-c5ccc6c(c5)ncn6C5CCCCC5)cn5ccnc45)cc32)cc1 | 1.61 | -35.7 | -44.7 | -70.1 | 98 | -28.2 | -51.4 | -76.9 | 80.1 | -71.8 | -19.4 | 99.5 | 97.5 | -35.7 | -36.7 | -6.16 | -4.44 | -87 | -22.8 | 80.4 | inhibition at 10 µM (SF-539): -77.6%; inhibition at 10 µM (SF-295): -81.3%; inhibition at 10 µM (SF-268): -0.11%; inhibition at 10 µM (HT-29): -48.7%; inhibition at 10 µM (HCT-15): -9.03%; inhibition at 10 µM (HCT-116): -75.8%; inhibition at 10 µM (NCI-H322M): 84%; inhibition at 10 µM (EKVX): -12.2%; inhibition at 10 µM (SR): 94.5%; inhibition at 10 µM (MOLT-4): 95.6%; inhibition at 10 µM (HL-60): -20.8%
Brc1ccc(-c2cn3ccnc3c(-c3ccc4ncn(C5CCCCC5)c4c3)n2)cc1 | 1.73 | 33.7 | 35.1 | 22.8 | 46.4 | 5.66 | 42.9 | 34 | 21.4 | 20.7 | 18 | 30.5 | 13.2 | 26.3 | 24.1 | 58.4 | 26.9 | 30.7 | 23.7 | 18.3 | inhibition at 10 µM (SF-539): 24.4%; inhibition at 10 µM (SF-295): 41.3%; inhibition at 10 µM (SF-268): 15.5%; inhibition at 10 µM (HT-29): 20.9%; inhibition at 10 µM (HCT-15): 35.8%; inhibition at 10 µM (HCT-116): 31.2%; inhibition at 10 µM (NCI-H322M): 4.21%; inhibition at 10 µM (EKVX): 16.2%; inhibition at 10 µM (SR): 60.6%; inhibition at 10 µM (MOLT-4): 20.4%; inhibition at 10 µM (HL-60): 23.2%
c1cn2cc(-c3ccc4ncn(C5CCCCC5)c4c3)nc(-c3ccc4ncn(C5CCCCC5)c4c3)c2n1 | 1.19 | 31.4 | 38.3 | 49.2 | 45 | 46.3 | 68.8 | 16.8 | 45.1 | 26.2 | 34.3 | 48.8 | 59.5 | 40.4 | 31.7 | 60.2 | 40.6 | 67 | 69 | 41.2 | inhibition at 10 µM (SF-539): 16.7%; inhibition at 10 µM (SF-295): 44%; inhibition at 10 µM (SF-268): 41.7%; inhibition at 10 µM (HT-29): 71.9%; inhibition at 10 µM (HCT-15): 57.1%; inhibition at 10 µM (HCT-116): 80.2%; inhibition at 10 µM (NCI-H322M): 39.1%; inhibition at 10 µM (EKVX): 30.8%; inhibition at 10 µM (SR): 71.8%; inhibition at 10 µM (MOLT-4): 79.1%; inhibition at 10 µM (HL-60): 51%
